High-throughput results: PubChem BioAssay, several laboratories
T cell modulator: T cell immune modulation candidate; response (vesicle binding), % at 7 µM; AID 2052; 2C CD8+ T cell-vesicle binding, flow cytometry; hits give low values; 0.068% of 330,000 active;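 active = response, share of CD8 T cells binding vesicles, and their 90th percentile fluorescence all below set limits, cut at about 80% in these data, passing the limit was not always enough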;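 also: values below 100% mean blocked vesicle binding to the CD8+ T cells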
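material = purified 2C TCR transgenic mouse naive CD8+ T cells | controls = Unloaded micro-vesicles (low), QL9 vesicles with 0.7% DMSO (high) | detection = cytometric PE anti-B7-1 and Alexa647 anti-CD8 signals after 1% paraformaldehyde fixation | incubation = binding step 1.5 h, 37 °C, antibody labelling 20 min, ice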
GAA850 FXN act: frataxin GAA850 promoter activation; activation, % at 6 µM; 0.56% of 360,000 active; AID 540364; HEK293 lucGAA850 FXN promoter luciferase reporter, 24 h; percent of 10 µM SAHA response;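 active = activation above the average of all compounds screened plus 3 SD, cutoff fixed separately per campaign, cut at about 7.5% in these data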;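 also: 0% = DMSO wells and 100% = 10 µM SAHA wells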
Myeloid diff MLP: compounds promoting myeloid differentiation; ER-HoxA9 myeloid progenitors, lysozyme-GFP differentiation, flow cytometry; calls only at 10 µM; 1% of 360,000 active; AID 624256;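 active = normalized GFP-positive differentiation at or above the plate's own cutoff, the solvent-only control mean plus 3 SD; inconclusive = no clear call, values can overlap the other calls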;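 also: cells exposed to compound for four days before flow analysis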
NR2E3 ag-1: activates human photoreceptor nuclear receptor NR2E3 | 0.12% of 320,000 active | GST-NR2E3/biotin-RetCOR TR-FRET, 1536-well | inhibition of corepressor binding, % at 4.78 µM | Q9Y5X4;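 active = percent inhibition above the cutoff of mean plus 3 SD of all tested compounds, set per screening campaign, cut at about 20% in these data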;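 also: 0% = DMSO wells and 100% = biotin wells as full block of FRET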
Target sequence (Q9Y5X4 whole entry, looked up): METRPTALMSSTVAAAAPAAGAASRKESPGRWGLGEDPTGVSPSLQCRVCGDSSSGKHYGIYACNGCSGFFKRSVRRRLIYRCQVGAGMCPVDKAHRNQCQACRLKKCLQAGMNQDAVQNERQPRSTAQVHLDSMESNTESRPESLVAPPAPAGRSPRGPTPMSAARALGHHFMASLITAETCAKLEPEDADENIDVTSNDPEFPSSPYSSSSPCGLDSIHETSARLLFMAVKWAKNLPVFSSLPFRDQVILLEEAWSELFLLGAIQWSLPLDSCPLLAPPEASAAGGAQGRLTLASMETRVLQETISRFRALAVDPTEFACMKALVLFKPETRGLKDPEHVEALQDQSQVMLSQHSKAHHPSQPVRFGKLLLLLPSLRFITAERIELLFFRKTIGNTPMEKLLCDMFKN
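system = GST-tagged NR2E3 plus biotinylated RetCOR corepressor | input = 1.35 nM GST-NR2E3 | also added = 7 nM biotin-RetCOR | schedule = 5 h incubation at 4 °C | measured by = TR-FRET with europium anti-GST and streptavidin-D2, 340 nm excitation | read-out = percent loss of FRET ratio relative to control wells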
NR2E3 ag-2: human photoreceptor-specific nuclear receptor agonism. Q9Y5X4. CHO-S Gal4-NCOR/VP16-NR2E3 two-hybrid, luciferase. inhibition of corepressor binding, % at 3.98 µM. 0.35% of 360,000 active;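 active = inhibition above the mean of all tested compounds plus 3 SD, cut at about 70% in these data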;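 also: 0% = DMSO with NR2E3 transfected cells and 100% = cells lacking NR2E3 construct; higher means lower luciferase signal from less NR2E3 corepressor binding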
GAA30 counter: activates GAA30 frataxin promoter, counter-screen for GAA850 activators | activation, % at 6 µM | HEK293 lucGAA30 FXN promoter luciferase, 24 h; DMSO = 0%, 5 µM ipriflavone = 100% | shares compounds with GAA850 FXN act | 66% of 1,900 active;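 active = mean activation above the mean of solvent-only control wells plus 3 SD, cut at about 22% in these data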;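 also: counterscreen of GAA850 promoter hits where activity marks nonselective or luminescence artifacts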
FXN GAA850 conf: GAA850 FXN promoter activation confirmation; shares compounds with GAA850 FXN act; HEK293 lucGAA850 FXN promoter luciferase reporter, 24 h; 100% = activation by SAHA; activation, % at 6 µM; 86% of 1,900 active;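 active = mean activation above a set limit taken from the primary screen, cut at about 8% in these data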;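 also: 0% = DMSO wells and 100% = 10 µM SAHA wells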
Active calls of the source: *; i = inactive; ? = inconclusive; . = not tested or not shown; + = active, no number. An excerpt weighted towards active compounds, which were near 2% of everything screened.

SMILES	T cell modulator	GAA850 FXN act	Myeloid diff MLP	NR2E3 ag-1	NR2E3 ag-2	GAA30 counter	FXN GAA850 conf
C[C@@H]1CCCCO[C@@H](CN(C)S(=O)(=O)c2ccccc2)[C@@H](C)CN([C@H](C)CO)C(=O)c2cc(NS(=O)(=O)c3ccc(F)cc3)ccc2O1	.	-2	i	.	-15	.	.
O=C(N/N=C/c1ccccn1)c1cc([N+](=O)[O-])cc([N+](=O)[O-])c1	254	14*	i	6	-7	-82	-17
CC1(Cc2ccc(C(F)(F)F)o2)C(=O)Nc2cc(-c3ccc(F)cc3F)ccc21 (stereo not given)	.	9.2*	i	.	-20	20	13*
COc1ccc(CCNC(=O)c2cc(-c3ccccc3)on2)cc1OC	497	10*	i	3	-8	62*	33*
COc1cccc(N2CCN(C(=O)CCCCCn3c(=S)[nH]c4cc5c(cc4c3=O)OCO5)CC2)c1	313	0	i	4	-7	.	.
Cc1nc2c(-c3ccccc3)c(C)[nH]n2c(=O)c1Cc1ccccc1	322	0	i	2	25	.	.
N/C(=N\N=C\c1cccc(O)c1)c1nonc1N	498	7.9*	i	0	-139	128*	21*
CCOC(=O)N1CCN(C(=O)CCNS(=O)(=O)c2ccccc2)CC1	i	-1	i	0	-1	.	.
O=C1NC[C@@H](CCCCN2C[C@H](Cc3ccc(O)cc3)N(Cc3ccccc3)C(=O)C2=O)N(Cc2ccccc2)C1=O	.	.	i	.	-14	.	.
CSc1ccc(CC(=O)N2CCC(n3nccc3NC(=O)C3CC3)CC2)cc1	0	7.7*	i	2	-51	96*	32*
O=C(/C=C/Sc1ccccc1)c1ccc(Cl)cc1	328	12*	.	2	-104	86*	58*
O=C(CCS(=O)(=O)c1ccccc1)Nc1nc(-c2cccs2)cs1	512	8.8*	+	6	0	-9	9.8*
O=C(COc1ccc(F)cc1)Nc1ccc2c(c1)OCCO2	752	7.7*	i	2	1	77*	22*
COc1ccc(-c2csc(-c3ccc(C(=O)O)cc3)n2)cc1	139	9.8*	i	2	-110	85*	37*
Cc1cc(C(=O)COc2ccc(F)cc2Br)c(C)n1C	229	5	i	3	-68	.	.
O=c1c2ccccc2nnn1-c1ccc(Br)cc1	364	3	i	-3	-130	.	.
COc1ccc(Nc2cc(Nc3cccc(OC)c3)ncn2)cc1	160	7.8*	i	0	-65	85*	26*
Cn1nc(N)c2ncc(-c3ccc(Cl)cc3)nc21	.	9.7*	i	.	-71	99*	30*
CCOc1ccccc1Nc1nc(N2CCCC2)nc(N2CCOCC2)n1	.	-1	i	5	12	.	.
CN(C(=O)COC(=O)CCC(=O)c1ccc(F)cc1)C1CCCCC1	570	1	i	.	-5	.	.
COc1ccc(-c2cc(-c3ccc(C)cc3)n[nH]2)c(O)c1	694	7	i	0	-162	.	.
Cc1ccc2nc(-c3ccc4c(c3)NC(=O)CO4)cn2c1	202	8.5*	i	-2	-65	98*	30*
NC(=O)C1=CC2C3C=CC2(O)C(=O)OC3O1 (stereo not given)	.	8.3*	?	.	42	-28	16*
COc1ccc(-c2cc(C(=O)NCC3CCCO3)on2)cc1OC (stereo not given)	781	-1	i	2	-15	.	.
COc1ccc(/C=C2\SC(=N)N(c3ccc(F)cc3)C2=O)cc1OC	232	8.3*	i	3	-35	18	15*
CCCCn1nnnc1C(c1cc2ccccc2o1)N1CCN(c2c(C)cccc2C)CC1 (stereo not given)	.	.	i	.	-18	.	.
Cn1c(NC(=S)Nc2ccccc2)nc2ccccc21	427	8.2*	i	18	29	85*	27*
CCN(CC)S(=O)(=O)c1ccc(OC(C)C)nc1	326	1	i	3	-15	.	.
